Laboratory results published in publication PMC5902032 (European journal of medicinal chemistry, 2018).
Where two headings read alike, the source gives them in different places.

Tests used:
[1] = molecular target: P. falciparum 3D7elo1-pfs16-CBG99 late-stage gametocytes; test: Gametocytocidal luciferase-based assay, 3D7elo1-pfs16-CBG99; assay type: cell-based, Plasmodium falciparum; details: read-out: GCT: 3D7elo1-pfs16-CBG99 IC50, 72 h
[2] = molecular target: P. falciparum NF54-HGL gametocytes; test: NF54-HGL gametocyte luciferase assay; assay type: cell-based, Plasmodium falciparum; details: read-out: GCT: NF54-HGL IC50
Procedure, shortened: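 Gametocytes came from a flask inoculated with 1% asexual parasites at 5% haematocrit in RPMI1640 with 10% human serum. Asexual stages were cleared with 50 mM NAG on days 4–9. Mostly stage IV cells were Percoll-purified on day 11 and plated at 5000 per well (final DMSO 0.1%). After 72 h at 37 °C, 3% O2, 4% CO2, viability was read as ONE-Glo luminescence.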

[3] = tested on: P. falciparum strain NF54 asexual blood stage parasites; test: NF54 asexual blood stage Sybrgreen DNA replication assay; assay type: cell-based, Plasmodium falciparum; details: read-out: NF54 IC50, CQ-S strain, 72 h
Procedure, shortened: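 Asexual NF54 parasites were seeded at 0.83% parasitaemia and 1.5% haematocrit in RPMI1640 with 10% human serum. Serial dilutions were made from DMSO stocks in medium (final DMSO 0.1%). Plates were incubated 72 h at 37 °C under 3% O2 and 4% CO2. Growth was read as SYBR Green fluorescence.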

[4] = tested on: P. falciparum D10 (CQ-S) strain; test: Antiplasmodial activity against D10 strain; assay type: cell-based, Plasmodium falciparum; details: read-out: D10 IC50
[5] = tested on: P. falciparum W2 (CQ-R) strain; test: Antiplasmodial activity against W2 strain; assay type: cell-based, Plasmodium falciparum; details: read-out: W2 IC50
[6] = tested on: late stages Plasmodium gametocytes; details: read-out: in vitro IC50 against late stages Plasmodium gametocytes; different published assays; cited from earlier work
[7] = tested on: male and female NF54 gametes; details: cited from earlier work
[8] = tested on: P. falciparum asexual and sexual stages; details: read-out: IC50 against P. falciparum asexual and sexual stages; cited from earlier work
[9] = tested on: Langendorff-isolated rat hearts; test: Cardiac mechanical function and ECG in Langendorff-isolated rat hearts; details: for Effect on left ventricular pressure (LVP): concentration-effect relationship; for Effect on coronary perfusion pressure (CPP): data not shown
Procedure, shortened: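 Rats heparinised (5000 U/kg) with xylazine (4 mg/kg), decapitated. Hearts perfused retrogradely via aorta at 10 mL/min with Krebs-Henseleit (95% O2-5% CO2, pH 7.4, 37 °C), equilibrated ≥20 min before drug. LVP by intraventricular latex balloon (end-diastolic 10 mmHg), systolic minus diastolic. CPP by inflow-line transducer. Surface ECG at 1 kHz: RR, HR, PQ, QRS, QT, Bazett-corrected QTc.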

PfPMT = molecular target: T1, PfPMT (Plasmodium falciparum, UniProt Q8IDQ9); test: PfPMT radiochemical methyltransferase assay; assay type: biochemical; details: 100 μM
T1 sequence (Q8IDQ9 1-266): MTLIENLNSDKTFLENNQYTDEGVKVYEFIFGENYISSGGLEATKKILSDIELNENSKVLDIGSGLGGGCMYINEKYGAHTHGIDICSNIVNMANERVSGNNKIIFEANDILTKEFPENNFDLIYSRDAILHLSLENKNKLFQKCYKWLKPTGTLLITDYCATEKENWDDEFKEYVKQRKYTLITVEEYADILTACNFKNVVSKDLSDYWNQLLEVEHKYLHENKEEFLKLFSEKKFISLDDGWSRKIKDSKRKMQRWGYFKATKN
Procedure, shortened: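 Recombinant PfPMT was expressed in and purified from E. coli. Activity was measured radiochemically with 2 µg enzyme in 0.1 M Hepes-KOH pH 8.0, 2 mM Na2EDTA, 10% glycerol and 5% DMSO. The reaction contained 30 µM SAM (including 100 nCi [methyl-14C]SAM) and 55 µM phosphoethanolamine. Inhibitors were screened at 100 µM; values are mean ± SD, n = 3.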

Cav1.2 channels = Cav1.2 channels (Rattus norvegicus, UniProt P22002); test: Whole-cell patch-clamp of IBa1.2 in single rat tail artery myocytes; assay type: cell-based; details: 30 μM
Procedure, shortened: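 Rat tail artery myocytes were isolated enzymatically (collagenase, 37 °C, 40–45 min), kept at 4 °C and used within two days. Whole-cell patch-clamp was run at 20–22 °C. The external solution held 5 mM Ba2+ and 30 mM TEA; the pipette solution was Cs+-based (pCa 8.4, pH 7.4). IBa was evoked by 250-ms pulses to 0 mV from −50 mV at 0.067 Hz, with recording once current had stabilised.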

P. berghei liver stages = test: P. berghei liver-stage analysis in mouse primary hepatocytes; assay type: cell-based, Plasmodium berghei
Procedure, shortened: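 Mouse primary hepatocytes were infected with 20'000 mCherry-expressing P. berghei ANKA sporozoites. From 2 h post-infection, cells received a range of test compound concentrations or a matching DMSO control, with medium and drug renewed at 24 h. At 48 h, parasite number and size in unfixed cells were measured by automated microscopy (n = 4, SD). Groups were compared by one-way ANOVA with Dunnett's test.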

Chain of Cav1.2 channels (P22002 whole entry): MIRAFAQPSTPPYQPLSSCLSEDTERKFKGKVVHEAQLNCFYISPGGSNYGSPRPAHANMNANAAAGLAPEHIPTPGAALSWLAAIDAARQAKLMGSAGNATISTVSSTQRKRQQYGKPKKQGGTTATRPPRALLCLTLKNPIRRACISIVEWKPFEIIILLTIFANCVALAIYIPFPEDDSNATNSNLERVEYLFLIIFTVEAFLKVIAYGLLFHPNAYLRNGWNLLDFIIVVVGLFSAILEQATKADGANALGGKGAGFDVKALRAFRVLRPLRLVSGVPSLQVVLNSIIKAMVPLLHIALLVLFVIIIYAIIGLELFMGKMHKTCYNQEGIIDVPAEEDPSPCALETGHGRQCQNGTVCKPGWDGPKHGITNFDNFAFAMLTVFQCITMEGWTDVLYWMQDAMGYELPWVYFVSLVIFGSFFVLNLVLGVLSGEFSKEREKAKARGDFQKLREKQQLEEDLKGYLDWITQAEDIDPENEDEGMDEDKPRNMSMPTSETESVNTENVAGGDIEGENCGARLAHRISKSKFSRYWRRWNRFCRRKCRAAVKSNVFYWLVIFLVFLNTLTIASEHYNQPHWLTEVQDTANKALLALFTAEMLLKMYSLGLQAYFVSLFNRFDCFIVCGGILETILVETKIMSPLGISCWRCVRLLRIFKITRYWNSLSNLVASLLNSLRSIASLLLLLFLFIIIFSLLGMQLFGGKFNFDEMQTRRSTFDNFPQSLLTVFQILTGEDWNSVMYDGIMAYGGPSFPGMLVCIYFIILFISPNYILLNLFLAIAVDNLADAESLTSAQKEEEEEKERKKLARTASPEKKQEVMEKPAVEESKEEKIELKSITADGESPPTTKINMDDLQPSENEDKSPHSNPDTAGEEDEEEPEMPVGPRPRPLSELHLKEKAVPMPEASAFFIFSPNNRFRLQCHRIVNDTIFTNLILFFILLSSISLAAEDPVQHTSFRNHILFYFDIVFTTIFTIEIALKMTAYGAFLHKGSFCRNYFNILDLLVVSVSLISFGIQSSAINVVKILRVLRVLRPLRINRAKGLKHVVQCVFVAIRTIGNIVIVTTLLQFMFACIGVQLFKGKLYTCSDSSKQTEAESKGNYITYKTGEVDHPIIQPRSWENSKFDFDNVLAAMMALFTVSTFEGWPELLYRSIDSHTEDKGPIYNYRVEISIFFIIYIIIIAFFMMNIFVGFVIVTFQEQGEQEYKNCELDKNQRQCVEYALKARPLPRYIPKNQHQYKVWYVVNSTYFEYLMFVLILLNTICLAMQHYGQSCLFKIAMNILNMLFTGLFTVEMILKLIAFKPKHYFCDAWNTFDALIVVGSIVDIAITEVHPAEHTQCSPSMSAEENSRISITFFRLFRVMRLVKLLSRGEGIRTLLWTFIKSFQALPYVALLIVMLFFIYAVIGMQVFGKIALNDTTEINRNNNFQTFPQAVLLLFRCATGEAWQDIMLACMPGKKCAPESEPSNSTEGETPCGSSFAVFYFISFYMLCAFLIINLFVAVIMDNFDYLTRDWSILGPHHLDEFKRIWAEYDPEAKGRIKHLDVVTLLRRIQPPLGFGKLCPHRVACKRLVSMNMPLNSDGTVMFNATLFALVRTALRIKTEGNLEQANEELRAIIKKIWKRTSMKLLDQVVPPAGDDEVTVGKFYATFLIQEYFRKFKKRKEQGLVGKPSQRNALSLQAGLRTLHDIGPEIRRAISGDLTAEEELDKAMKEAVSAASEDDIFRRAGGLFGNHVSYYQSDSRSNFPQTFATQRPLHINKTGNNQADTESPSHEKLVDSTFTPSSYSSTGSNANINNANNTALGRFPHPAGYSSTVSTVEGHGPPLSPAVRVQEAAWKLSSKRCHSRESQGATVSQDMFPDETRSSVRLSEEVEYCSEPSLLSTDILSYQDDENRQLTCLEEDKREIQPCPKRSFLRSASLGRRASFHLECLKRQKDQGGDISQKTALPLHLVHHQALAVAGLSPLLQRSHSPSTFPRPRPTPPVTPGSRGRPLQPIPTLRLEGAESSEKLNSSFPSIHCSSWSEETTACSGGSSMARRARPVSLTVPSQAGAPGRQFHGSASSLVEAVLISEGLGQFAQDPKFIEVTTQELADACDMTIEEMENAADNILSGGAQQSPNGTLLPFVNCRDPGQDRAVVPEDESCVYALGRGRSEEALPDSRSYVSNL
Chain of Cav1.2 channels (P54290 25-944 partner limits assumed): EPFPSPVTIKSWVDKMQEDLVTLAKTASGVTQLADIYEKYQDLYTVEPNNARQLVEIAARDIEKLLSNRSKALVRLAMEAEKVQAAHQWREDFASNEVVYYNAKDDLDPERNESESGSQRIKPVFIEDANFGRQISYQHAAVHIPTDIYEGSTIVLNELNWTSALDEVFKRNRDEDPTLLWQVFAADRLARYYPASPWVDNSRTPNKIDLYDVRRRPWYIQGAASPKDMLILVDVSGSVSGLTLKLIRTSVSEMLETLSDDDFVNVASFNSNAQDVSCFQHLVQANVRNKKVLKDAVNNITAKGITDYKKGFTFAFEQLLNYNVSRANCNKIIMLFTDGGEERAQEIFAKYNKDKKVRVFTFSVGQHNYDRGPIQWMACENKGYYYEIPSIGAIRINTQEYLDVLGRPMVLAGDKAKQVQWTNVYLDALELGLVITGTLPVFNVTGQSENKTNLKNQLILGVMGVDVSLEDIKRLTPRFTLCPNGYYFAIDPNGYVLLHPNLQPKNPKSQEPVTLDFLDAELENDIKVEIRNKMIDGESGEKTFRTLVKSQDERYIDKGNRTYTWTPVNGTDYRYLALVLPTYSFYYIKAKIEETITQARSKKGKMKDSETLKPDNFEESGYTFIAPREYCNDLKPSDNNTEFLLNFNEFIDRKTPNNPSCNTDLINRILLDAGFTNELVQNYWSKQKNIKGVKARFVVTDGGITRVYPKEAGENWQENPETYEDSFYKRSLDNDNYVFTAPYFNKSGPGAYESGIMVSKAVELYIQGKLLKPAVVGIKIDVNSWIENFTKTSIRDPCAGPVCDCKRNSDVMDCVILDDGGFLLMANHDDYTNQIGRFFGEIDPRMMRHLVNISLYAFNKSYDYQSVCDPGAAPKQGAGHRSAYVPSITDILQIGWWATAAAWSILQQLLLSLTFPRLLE
Chain of Cav1.2 channels (P54290 945-1091 partner limits assumed): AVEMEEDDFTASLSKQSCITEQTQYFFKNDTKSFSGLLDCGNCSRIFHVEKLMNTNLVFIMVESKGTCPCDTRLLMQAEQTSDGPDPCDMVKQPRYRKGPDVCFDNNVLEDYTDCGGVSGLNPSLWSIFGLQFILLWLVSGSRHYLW
Chain of Cav1.2 channels (P54287 whole entry partner): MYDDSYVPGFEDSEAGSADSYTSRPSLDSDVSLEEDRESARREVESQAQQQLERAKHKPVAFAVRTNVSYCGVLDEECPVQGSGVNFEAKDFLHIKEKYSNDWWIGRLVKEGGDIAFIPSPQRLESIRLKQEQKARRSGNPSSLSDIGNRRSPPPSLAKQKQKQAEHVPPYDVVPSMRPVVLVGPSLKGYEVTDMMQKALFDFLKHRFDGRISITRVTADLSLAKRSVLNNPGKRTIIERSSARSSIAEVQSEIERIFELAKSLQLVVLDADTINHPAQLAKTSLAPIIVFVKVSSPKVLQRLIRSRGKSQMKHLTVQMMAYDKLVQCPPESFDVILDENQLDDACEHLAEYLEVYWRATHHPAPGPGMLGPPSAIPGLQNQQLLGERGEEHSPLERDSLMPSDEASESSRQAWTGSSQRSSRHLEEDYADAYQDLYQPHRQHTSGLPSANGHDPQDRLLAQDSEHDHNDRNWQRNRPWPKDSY

With “1-(5-Bromobenzothiophen-2-yl)-N-(piperidin-4-ylmethyl)methanamine [Compound 32]” as the compound, how does the IC50 ([1]; late-stage gametocytes (stage IV–V), luciferase) read?
Its IC50 is 1400 nM.

And the IC50 ([2]; gametocytes predominantly stage IV, 72 h, luminescence)?
The IC50 was 53 nM.

And the IC50 [3]?
Its IC50 is 730 nM.

What about the IC50 ([4]; CQ-S strain, 72 h, pLDH) of the same compound?
The IC50 was 1000 nM.

What about the IC50 ([5]; CQ-R strain, 72 h, pLDH) of the same compound?
Its IC50 is 1500 nM.

Which IC50 ([4]; Plasmodium falciparum, D10, 72 h) does the source give for `CCN(CC)CCCC(C)Nc1ccnc2cc(Cl)ccc12` (stereo not shown) [Chloroquine, reference compound] here?
Its IC50 is 26 nM.

What about the IC50 ([5]; Plasmodium falciparum, W2, 72 h) of the same compound?
Its IC50 is 310 nM.

What does the source list for `Clc1cc(Br)ccc1-c1ccc(CNCC2CCNCC2)o1` [Compound 1, 1-(5-(4-Bromo-2-chlorophenyl)furan-2-yl)-N-(piperidin-4-ylmethyl)methanamine]?
IC50 [6]: < 1000 nM; Activity on male and female NF54 gametes [7]: activity on both male and female NF54 gametes; IC50 [8]: < 1000 nM; Sinus arrhythmia [9]: 3 out of 4; Effect on left ventricular pressure (LVP) [9]: reduced left ventricular pressure (LVP) in a concentration-dependent manner; Effect on coronary perfusion pressure (CPP) [9]: leaving unaltered coronary perfusion pressure; Inhibitory activity against PfPMT (PfPMT): weak activity

For `CN(C)CCCNCc1ccc(-c2ccc(F)c(Cl)c2)o1` [Compound 2, N-[(5-(3-chloro-4-fluorophenyl)furan-2-yl)methyl]-N′,N′-dimethylpropane-1,3-diamine, reference compound], which IC50 [6] is on record?
The IC50 was less than 1000 nM.

Which “Inhibitory activity against PfPMT” value (PfPMT) does the source give for `N#Cc1ccc(-c2ccc(CNCC3CCNCC3)o2)cc1` [Compound 24, 1-(5-(4-Cyanophenyl)furan-2-yl)-N-(piperidin-4-3ylmethyl)methanamine] here?
The value was “weak activity”.

With `Clc1ccc(-c2ccc(CNCC3CCNCC3)o2)c(-c2ccccc2)c1` [Compound 25, 1-(5-(2-Phenyl-4-chlorophenyl)furan-2-yl)-N-(piperidin-4-ylmethyl)methanamine] as the compound, how does the “Effect on IBa1.2 current” value (Cav1.2 channels) read?
The value was “blocked the current”.

And the “Effect on left ventricular pressure (LVP)” value [9]?
Its value is “reduced left ventricular pressure (LVP) in a concentration-dependent manner”.

And the “Effect on coronary perfusion pressure (CPP)” value [9]?
Its value is “leaving unaltered coronary perfusion pressure”.

What about the Parasite sizes (P. berghei liver stages; 48 hpi, mouse primary hepatocytes, different concentrations) of the same compound?
Its Parasite sizes is “Neither parasite numbers (Figure 2A) nor parasite sizes (Figure 2B) were significantly influenced”.

What about the “Parasite numbers per well” value (P. berghei liver stages; 48 h, mouse primary hepatocytes, different concentrations) of the same compound?
Its value is “no liver stage activity”.

What about the Detached cell formation (P. berghei liver stages; detached cells at 65 hpi vs 48 h number) of the same compound?
The Detached cell formation was “Neither concentration tested significantly inhibited detached cell formation”.

For `C[N+](C)(CCCNCc1ccc(-c2ccc(Cl)cc2Br)o1)Cc1ccccc1.[Cl-]` [Compound 48, N-Benzyl-3-[(5-(4-chloro-2-bromophenyl)furan-2-yl-methyl)amino]-N,N-dimethylpropan-1-ammonium chloride], which “Inhibitory activity against PfPMT” value (PfPMT) is on record?
The value was “weak activity”.

Which results are given for `CC[C@H](C)[C@H](NC(=O)[C@H]([C@@H](C)CC)N(C)C(C)=O)C(=O)N[C@H](C(=O)N[C@@H](CC(C)C)C(=O)[C@@]1(C)CO1)[C@@H](C)O` [Epoxomycin, reference compound]?
IC50 ([1]; Plasmodium falciparum): 7 nM; IC50 ([2]; Plasmodium falciparum, NF54, 72 h): 0.7 nM
